Results on four compounds are retold here after publication PMC3448846 (European neuropsychopharmacology : the journal of the …, 2012).

Read-outs that look alike come from different tables or passages of the source. Some results are limits rather than exact numbers.

The test system of one series is α1 GABAA receptors. The note with it: after 7 days of treatment, ref Wu et al., 1995, cited from earlier work.
The target in the next series is α5β3γ2 GABAA receptors (Rattus norvegicus, UniProt P18508+P19969). In words: Two electrode voltage clamp, modulation of EC3 GABA current in Xenopus oocytes. It counts as cell-based. The note with it: for % of control current: EC3 GABA, α5β3γ2.
For another series, the target named is α2β3γ2 GABAA receptors (Rattus norvegicus, UniProt P18508+P23576). The series is described as above. It counts as cell-based.
A further series addresses α3β3γ2 GABAA/BZ site. Conditions: α3 GABAA receptors; ref Yin et al., 2010; cited from earlier work.
A short description of series [1]: Quantification in rat brain tissue. It counts as in vivo, Wistar rats. Conditions: Wistar, intraperitoneal, 10 mg/kg, total brain concentration, highest behaviorally tested dose.
The next series has as its target α1β3γ2 GABAA/BZ site. Conditions: recombinant human receptors; ref Yin et al., 2010; cited from earlier work.
Another series deals with α3β3γ2 GABAA receptors (Rattus norvegicus, UniProt P18508+P20236). Nature of the series: Two electrode voltage clamp, modulation of EC3 GABA current in Xenopus oocytes. It counts as cell-based.
A further series concerns the target α1β3γ2 GABAA receptors (Rattus norvegicus, UniProt P18508+P62813). The series is described as above. It counts as cell-based.
The test system of series [2] is spatial learning and memory. Nature of the series: Morris water maze. It counts as in vivo, male Wistar rats. The note with it: for effect on Morris water-maze performance on its own: WYS8 0.2, 1 and 10 mg/kg i.p., β-CCt 5 mg/kg i.p. In outline:
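Male Wistar rats, 220–250 g, n=8/group, dosed i.p. in 85% water/14% propylene glycol/1% Tween 80 (sonicated) 20 min before each daily block for 5 acquisition days. Pool 200 cm wide with 23°C water; 15×10 cm platform 2 cm below the surface. Each block had 4 trials (max 120 s, 60 s interval, pseudorandom starts). Per-rat daily means were recorded. The probe trial measured target-region time and peripheral-ring distance.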

Another series has as its target α2β3γ2 GABAA/BZ site. Conditions: α2 GABAA receptors; ref Yin et al., 2010; cited from earlier work.
A further series deals with α5β3γ2 GABAA/BZ site. Conditions: α5 GABAA receptors; ref Yin et al., 2010; cited from earlier work.
The test system of series [3] is spatial learning and memory. Conditions: ref Savić et al, 2009, cited from earlier work.
[4] abbreviates: WYS8 0.2 and 10 mg/kg + DZP 2 mg/kg i.p.

Chain of α3β3γ2 GABAA receptors (P20236 29-493): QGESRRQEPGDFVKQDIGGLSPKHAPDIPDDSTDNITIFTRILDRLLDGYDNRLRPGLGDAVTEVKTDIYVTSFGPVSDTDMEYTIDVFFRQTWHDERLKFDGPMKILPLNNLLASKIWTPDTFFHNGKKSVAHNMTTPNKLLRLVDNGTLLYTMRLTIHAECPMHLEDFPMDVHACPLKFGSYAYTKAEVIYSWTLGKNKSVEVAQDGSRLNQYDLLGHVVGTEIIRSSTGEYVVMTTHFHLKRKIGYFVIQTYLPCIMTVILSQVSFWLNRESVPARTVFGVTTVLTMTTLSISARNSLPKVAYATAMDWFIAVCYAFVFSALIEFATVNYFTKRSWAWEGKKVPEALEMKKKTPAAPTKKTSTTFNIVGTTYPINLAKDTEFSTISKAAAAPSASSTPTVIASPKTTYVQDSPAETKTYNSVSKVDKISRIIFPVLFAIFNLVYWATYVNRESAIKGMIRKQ
Chain of α3β3γ2 GABAA receptors (P63079 26-473 partner): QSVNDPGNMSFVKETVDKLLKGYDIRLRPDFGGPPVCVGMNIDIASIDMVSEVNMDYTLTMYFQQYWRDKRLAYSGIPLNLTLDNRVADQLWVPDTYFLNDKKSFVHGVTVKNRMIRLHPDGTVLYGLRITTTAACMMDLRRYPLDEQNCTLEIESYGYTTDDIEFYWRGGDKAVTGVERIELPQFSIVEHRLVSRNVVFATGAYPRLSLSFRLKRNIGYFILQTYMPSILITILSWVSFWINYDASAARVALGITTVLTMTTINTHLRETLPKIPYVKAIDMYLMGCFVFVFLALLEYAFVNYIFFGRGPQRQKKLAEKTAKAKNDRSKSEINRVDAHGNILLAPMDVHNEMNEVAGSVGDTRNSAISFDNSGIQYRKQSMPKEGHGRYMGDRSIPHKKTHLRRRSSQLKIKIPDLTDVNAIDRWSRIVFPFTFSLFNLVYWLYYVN
Chain of α3β3γ2 GABAA receptors (P18508 39-466): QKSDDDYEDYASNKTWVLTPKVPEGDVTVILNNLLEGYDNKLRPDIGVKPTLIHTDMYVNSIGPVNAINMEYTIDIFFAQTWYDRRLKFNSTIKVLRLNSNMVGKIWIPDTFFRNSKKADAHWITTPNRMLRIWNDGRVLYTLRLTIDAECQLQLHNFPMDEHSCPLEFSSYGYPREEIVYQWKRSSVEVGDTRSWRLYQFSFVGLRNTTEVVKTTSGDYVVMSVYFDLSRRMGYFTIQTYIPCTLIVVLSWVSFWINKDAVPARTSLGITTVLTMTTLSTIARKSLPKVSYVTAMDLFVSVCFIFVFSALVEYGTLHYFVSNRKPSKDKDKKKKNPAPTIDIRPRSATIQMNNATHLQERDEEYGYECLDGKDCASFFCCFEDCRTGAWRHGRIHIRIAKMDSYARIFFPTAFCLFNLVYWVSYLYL
Chain of α2β3γ2 GABAA receptors (P23576 29-451): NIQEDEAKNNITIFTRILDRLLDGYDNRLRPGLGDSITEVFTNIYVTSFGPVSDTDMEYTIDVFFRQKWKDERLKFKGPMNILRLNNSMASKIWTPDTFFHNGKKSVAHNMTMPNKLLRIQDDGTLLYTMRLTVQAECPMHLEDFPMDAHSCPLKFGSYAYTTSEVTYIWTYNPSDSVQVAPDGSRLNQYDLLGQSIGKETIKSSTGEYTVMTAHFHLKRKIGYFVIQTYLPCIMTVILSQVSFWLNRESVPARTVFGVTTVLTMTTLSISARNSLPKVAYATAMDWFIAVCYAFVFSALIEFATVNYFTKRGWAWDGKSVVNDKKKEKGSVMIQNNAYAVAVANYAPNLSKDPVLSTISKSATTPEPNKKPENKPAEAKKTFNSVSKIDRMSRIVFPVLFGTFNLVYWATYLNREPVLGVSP
Chain of α2β3γ2 GABAA receptors (P63079 26-473 partner): as the sequence (P63079 26-473 partner) above
Chain of α2β3γ2 GABAA receptors (P18508 39-466): as the sequence (P18508 39-466) above
Chain of α1β3γ2 GABAA receptors (P62813 28-455): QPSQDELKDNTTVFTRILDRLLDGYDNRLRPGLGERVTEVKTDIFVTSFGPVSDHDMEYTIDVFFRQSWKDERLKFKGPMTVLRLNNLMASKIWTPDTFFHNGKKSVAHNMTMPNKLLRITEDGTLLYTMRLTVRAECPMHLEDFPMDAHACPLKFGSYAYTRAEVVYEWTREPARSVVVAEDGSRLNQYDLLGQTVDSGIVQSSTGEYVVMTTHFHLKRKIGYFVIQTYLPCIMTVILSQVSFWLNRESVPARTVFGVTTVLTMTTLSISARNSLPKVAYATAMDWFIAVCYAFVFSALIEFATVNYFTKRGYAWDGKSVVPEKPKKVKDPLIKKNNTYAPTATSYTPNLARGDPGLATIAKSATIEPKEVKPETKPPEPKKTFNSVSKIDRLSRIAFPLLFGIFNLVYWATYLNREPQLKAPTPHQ
Chain of α1β3γ2 GABAA receptors (P63079 26-473 partner): as the sequence (P63079 26-473 partner) above
Chain of α1β3γ2 GABAA receptors (P18508 39-466): as the sequence (P18508 39-466) above
Chain of α5β3γ2 GABAA receptors (P19969 32-464 limits assumed): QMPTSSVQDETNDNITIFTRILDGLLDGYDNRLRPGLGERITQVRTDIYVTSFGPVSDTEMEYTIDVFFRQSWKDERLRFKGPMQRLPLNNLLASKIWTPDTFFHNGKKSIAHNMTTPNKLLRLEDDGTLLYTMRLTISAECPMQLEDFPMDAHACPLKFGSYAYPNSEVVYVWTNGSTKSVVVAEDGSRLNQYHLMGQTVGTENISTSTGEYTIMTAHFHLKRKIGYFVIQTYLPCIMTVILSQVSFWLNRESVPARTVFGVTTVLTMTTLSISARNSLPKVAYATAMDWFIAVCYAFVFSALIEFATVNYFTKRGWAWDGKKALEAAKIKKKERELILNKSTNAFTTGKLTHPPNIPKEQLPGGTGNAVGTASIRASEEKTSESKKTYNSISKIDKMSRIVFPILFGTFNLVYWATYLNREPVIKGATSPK
Chain of α5β3γ2 GABAA receptors (P63079 26-473 partner): as the sequence (P63079 26-473 partner) above
Chain of α5β3γ2 GABAA receptors (P18508 39-466): as the sequence (P18508 39-466) above

On to `CCN(CC)CCN1C(=O)CN=C(c2ccccc2F)c2cc(Cl)ccc21` [flurazepam], for which the “decrease of binding of radiolabelled zolpidem” value is on record as 23% in the series with α1 GABAA receptors (cerebellum) and 14% in the series on α1 GABAA receptors (hippocampus).
What is called Ki is the equilibrium dissociation constant of an inhibitor or competing ligand from its target. Turning to `C#Cc1cccc2c1[nH]c1cnc(C(=O)OC(C)(C)C)cc12` [WYS8, 8-ethynyl-β-carboline-3-carboxylate-t-butyl ester], the “% of control current” value at α5β3γ2 GABAA receptors (10 nM compound) is “no significant stimulation”; on α5β3γ2 GABAA receptors (100 nM compound), “non-significant changes”; on α2β3γ2 GABAA receptors (10 nM compound, EC3 GABA, α2β3γ2) it was “no significant stimulation”; at α3β3γ2 GABAA receptors (10 nM compound, EC3 GABA, α3β3γ2), “no significant stimulation”. In addition, at α5β3γ2 GABAA receptors (1 μM compound, α5 GABAA receptors), the “modulation of EC3 GABA response” value is recorded as “significant, though relatively small negative modulation”. Moreover, the remaining activity at 0.1 µM at α2β3γ2 GABAA receptors (read-out: % of control current) was found to be 109 ± 2%; at α3β3γ2 GABAA receptors (read-out: % of control current), 126 ± 7%; at α1β3γ2 GABAA receptors (read-out: % of control current), 141 ± 5%. In addition, the Ki on α3β3γ2 GABAA/BZ site was 0.102 µM; on α2β3γ2 GABAA/BZ site, 0.111 µM; on α5β3γ2 GABAA/BZ site it was 0.208 µM. Besides, the concentration at 20 min in series [1] is under 0.1 µM. The “binding affinity at α1 GABAA receptors” value at α1β3γ2 GABAA/BZ site was “sub-nanomolar”. The potentiation on α1β3γ2 GABAA receptors (at 100 nM, α1-subtype) came out at 40%. Further, the remaining activity at 0.01 µM at α1β3γ2 GABAA receptors (read-out: % of control current) was 124 ± 3%. In addition, the “effect of addition to DZP on DZP's actions in the water maze” value in series [2] (WYS8 0.2, 1 and 10 mg/kg + DZP 2 mg/kg i.p.) was “did not generally affect the BZ’s actions”. Besides, in series [2] (WYS8 0.2, 1 and 10 mg/kg + β-CCt 5 mg/kg i.p.), the “activity in the water maze when combined with β-CCt” value is listed as “devoid of any activity”. In series [2], the “effect on Morris water-maze performance on its own” value is “no substantial effect”. Further, in series [2] (setting [4]), the “latency on the fourth day, combination with DZP vs DZP alone” value is recorded as “significantly longer latencies than those treated with DZP alone”. The “total distance on the fourth day, combination with DZP vs DZP alone” value in series [2] (setting [4]) is recorded as “significantly longer distances than those treated with DZP alone”.
For the compound `CC(C)(C)OC(=O)c1cc2c(cn1)[nH]c1ccccc12` [β-CCt, t-butyl-β-carboline-3-carboxylate, reference compound], in [3] (acquisition), the “effect on spatial learning deficits induced by DZP in the water maze” value is given as “almost completely abolished”. Also, the “effect on spatial memory deficits induced by DZP, probe trial” value in series [3] was “at least partially prevented”. The “binding affinity at α1 GABAA receptors” value on α1β3γ2 GABAA/BZ site is “sub-nanomolar”. Also, the “effect on Morris water-maze performance on its own” value in [2] is recorded as “no substantial effect”.
For `CN1C(=O)CN=C(c2ccccc2)c2cc(Cl)ccc21` [DZP, diazepam, reference compound], the remaining activity at 0.01 µM at α5β3γ2 GABAA receptors (read-out: % of control current) came to 160 ± 2%; at α2β3γ2 GABAA receptors (read-out: % of control current), 193 ± 5%; on α3β3γ2 GABAA receptors (read-out: % of control current) it was 167 ± 8%; on α1β3γ2 GABAA receptors (read-out: % of control current), 136 ± 3%. For the same compound, the “total distance travelled during acquisition” value in series [2] (2 mg/kg i.p., vs solvent-treated controls) is “significantly longer distances than solvent-treated controls during all five days”.
